# Test results published in PMC7982429 (Acta Pharmaceutica Sinica. B, 2020).
# Several values for one entry are separate records, joined by “and”; a condition that tells them apart may be missing. Equal values may be shown once. Read-outs that look alike come from different tables or passages of the source.
# Key:
# [1] = target: FGFR1 (Homo sapiens, UniProt P11362); assay: Kinase inhibition assay; assay type: biochemical; settings: for inhibition at 0.01 µM / inhibition at 0.1 µM / inhibition at 1 µM: read-out: FGFR1 inhibition rate (%)
# [2] = tested on: SNU16 cancer cell lines; assay: Cell proliferation assay; assay type: cell-based
# [3] = Whole blood stability assay; assay type: in vitro ADME, BALB/c nude mice; settings: BALB/c nude, mouse, fresh whole blood
# Procedure, shortened: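 Fresh BALB/c nude mouse blood was prewarmed 10 min at 37 °C, then spiked with test compound from a DMSO working solution. Aliquots taken at 0, 0.5, 1, 2 and 5 h were quenched with acetonitrile, centrifuged, and the supernatant diluted in acetonitrile/water. Remaining parent was quantified by UPLC–MS/MS (MRM). GSH adduct was monitored in negative-mode MRM (product ion m/z 272). Triplicates.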
# [4] = tested on: NCI-H1581 xenograft; assay: In vivo antitumor activity, NCI-H1581 xenograft mouse model; design: species or system nude mice (BALB/c); settings: 12.5 mg/kg, 20 days
# [5] = tested on: BaF3/TEL-FGFR1 cell; assay: Cell proliferation assay, BaF3/TEL-FGFR1; assay type: cell-based; settings: read-out: BaF3/TEL-FGFR1 IC50
# [6] = tested on: H1581 cells; assay: Cell proliferation assay, H1581; assay type: cell-based; settings: read-out: H1581 IC50; FGFR1 amplification
# [7] = tested on: BaF3/TEL-KDR cell; assay: Cell proliferation assay, BaF3/TEL-KDR; assay type: cell-based; settings: read-out: BaF3/TEL-KDR IC50
# [8] = tested on: UMUC14 cells; assay: Cell proliferation assay, UMUC14; assay type: cell-based; settings: read-out: UMUC14 IC50; FGFR3 mutation
# [9] = tested on: KG1 cells; assay: Cell proliferation assay, KG1; assay type: cell-based; settings: read-out: KG1 IC50; FGFR1OP2-FGFR1 (FGFR1-translocated)
# [10] = Homo sapiens, SNU-16, read-out: SNU16 IC50
# Sequence of FGFR1 (P11362 22-822): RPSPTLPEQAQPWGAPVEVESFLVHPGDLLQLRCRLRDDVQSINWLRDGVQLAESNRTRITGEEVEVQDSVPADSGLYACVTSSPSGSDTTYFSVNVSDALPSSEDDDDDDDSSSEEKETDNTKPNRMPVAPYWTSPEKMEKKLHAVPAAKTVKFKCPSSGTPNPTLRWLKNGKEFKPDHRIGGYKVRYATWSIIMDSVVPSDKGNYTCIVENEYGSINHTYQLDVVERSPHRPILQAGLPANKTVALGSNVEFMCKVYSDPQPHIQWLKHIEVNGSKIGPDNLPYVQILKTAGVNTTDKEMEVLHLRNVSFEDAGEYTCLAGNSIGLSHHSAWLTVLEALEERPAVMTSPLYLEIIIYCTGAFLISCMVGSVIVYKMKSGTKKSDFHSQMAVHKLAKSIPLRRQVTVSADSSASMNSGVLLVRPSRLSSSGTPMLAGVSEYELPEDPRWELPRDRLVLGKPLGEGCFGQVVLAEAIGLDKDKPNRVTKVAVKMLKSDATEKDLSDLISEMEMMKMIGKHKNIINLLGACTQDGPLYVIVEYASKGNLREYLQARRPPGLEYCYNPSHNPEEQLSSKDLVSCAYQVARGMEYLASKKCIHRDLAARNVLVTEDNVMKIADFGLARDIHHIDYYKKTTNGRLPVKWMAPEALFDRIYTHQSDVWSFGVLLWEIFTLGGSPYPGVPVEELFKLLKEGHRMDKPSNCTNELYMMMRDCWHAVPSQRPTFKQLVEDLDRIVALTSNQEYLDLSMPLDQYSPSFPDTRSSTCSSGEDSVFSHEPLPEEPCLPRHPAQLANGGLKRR
compound,measurement,setting,value
Nc1n[nH]c(=O)c2nn(-c3ccccc3)c(-c3ccco3)c12 [Compound 6],inhibition at 0.01 µM,[1],18.6%
same,inhibition at 0.1 µM,[1],19.6%
same,inhibition at 1 µM,[1],22.9%
Nc1n[nH]c(=O)c2nn(-c3ccccc3)c(-c3ccccc3)c12 [Compound 7],inhibition at 0.01 µM,[1],22.9%
same,inhibition at 0.1 µM,[1],20.4%
same,inhibition at 1 µM,[1],19.9%
COc1ccc2c(C)c(-c3c4c(N)n[nH]c(=O)c4nn3-c3ccccc3)oc2c1 [Compound 8d],IC50,[1],67.7 ± 3.9 nM
COc1ccc2oc(-c3c4c(N)n[nH]c(=O)c4nn3-c3ccccc3)c(C)c2c1 [Compound 8f],IC50,[1],77.5 ± 14.7 nM
Cc1c(-c2c3c(N)n[nH]c(=O)c3nn2-c2ccccc2)oc2cc(Cl)ccc12 [Compound 8i],inhibition at 0.1 µM,[1],64.2%
same,inhibition at 1 µM,"[2]; Homo sapiens, SNU-16, read-out: SNU16 proliferation inhibition",49.7%
Cc1c(-c2c3c(N)n[nH]c(=O)c3nn2-c2ccccc2)oc2ccc(Cl)cc12 [Compound 8j],IC50,[1],56.4 ± 15.8 nM
Cc1c(-c2c3c(N)n[nH]c(=O)c3nn2-c2ccccc2)oc2ccc(Br)cc12 [Compound 8m],IC50,[1],66.8 ± 16.5 nM
same,IC50,[2]; [10],> 1000 nM
Cc1c(-c2c3c(N)n[nH]c(=O)c3nn2-c2ccccc2)oc2c(Cl)cccc12 [Compound 8p],inhibition at 0.1 µM,[1],38.1%
CC(=O)Nc1ccc(-n2nc3c(=O)[nH]nc(N)c3c2-c2oc3ccc(C)cc3c2C)cc1 [Compound 9j],inhibition at 0.1 µM,[1],76.4%
Cc1ccc2oc(-c3c4c(N)n[nH]c(=O)c4nn3-c3ccc(CNC(=O)OCc4ccccc4)cc3)c(C)c2c1 [Compound 9m],IC50,[1],13.8 ± 1.3 nM
CCC(=O)Nc1ccc(-n2nc3c(=O)[nH]nc(N)c3c2-c2oc3ccc(C)cc3c2C)cc1 [Compound 9o],inhibition at 0.1 µM,[1],66.2%
Cc1ccc2oc(-c3c4c(N)n[nH]c(=O)c4nn3Cc3ccc([N+](=O)[O-])cc3)c(C)c2c1 [Compound 9w],inhibition at 0.1 µM,[1],16.9%
CCCCNc1cc(F)c(-n2nc3c(=O)[nH]nc(N)c3c2-c2oc3ccc(C)cc3c2C)c(F)c1 [Compound 9z],inhibition at 0.1 µM,[1],73.9%
same,IC50,[2]; [10],> 1000 nM
C/C=C/C(=O)Nc1ccc(-n2nc3c(=O)[nH]nc(N)c3c2-c2oc3ccc(C)cc3c2C)cc1 [Compound 10b],half-life at 1 μmol/L,[3],71.2 h
C=CC(=O)Nc1cccc(-n2nc3c(=O)[nH]nc(N)c3c2-c2oc3ccc(C)cc3c2C)c1 [Compound 10l],IC50,[2]; [10],660 ± 322 nM
AZD4547,TGI (tumor weight inhibition rate at the treatment endpoint),[4],65.6%
same,IC50,[5],0.5 nM
same,IC50,[6],59.8 ± 8.1 nM
same,IC50,[7],417 ± 10 nM
same,IC50,"[2]; read-out: SNU16 IC50, FGFR2 amplification SNU16 cell line",3.7 nM and 5 nM
same,IC50,[8],6.4 ± 1.3 nM
same,IC50,[9],3.7 ± 0.6 nM
